Screens deposited in PubChem by several laboratories.
The list is not random: actives were taken first. Their share in the collection is about 2.5%.
TRPC4 agonist: activators of mouse TRPC4 channel, primary screen, Fluo4 calcium, HEK293 TRPC4beta/mu-opioid cells; Short transient receptor potential channel 4 (Mus musculus), Q9QUQ5; Fluo4 calcium fluorescence; stronger effect = higher value; B-score at 10 µM; actives 0.49% (n = 310,000);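 active = B-score above 5 SD of library B-scores, and initial fluorescence ratio not above library mean plus 5 SD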;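 note: positive B-score marks a calcium rise read as TRPC4 activation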
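System – HEK293 cells stably co-expressing mouse TRPC4beta and mu-opioid receptor · Signal – Fluo4 calcium-sensitive dye fluorescence, kinetic, 1 Hz baseline · Benchmarks – buffer (low) and maximal DAMGO (high) · Read-out – B score of integrated fluorescence ratio per well · Incubation – dye loading 45 min room temperature, 110 s kinetic read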
TRPC6 act: mouse TRPC6 channel activators, primary screen, cell-based, HEK293, membrane potential dye; Short transient receptor potential channel 6 (Mus musculus), Q61143; HEK293-TRPC6 membrane potential dye fluorescence; stronger effect = higher value; B-score at 10 µM; actives 0.13% (n = 310,000); AID 2550, 2010;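 active = B-score of the integrated fluorescence ratio above library mean plus 3 SD, and starting fluorescence ratio within library mean plus 5 SD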;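 note: higher score means more depolarization so channel activation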
Pemphigus Ab inh: inhibitors of pemphigus antibody binding to DSG3, primary screen, biochemical, bead-based, flow cytometry, scFv-GFP; DSG3-coupled beads, scFv-anti-DSG3-GFP binding; stronger effect = lower value; binding (percent of control), % at 10 µM; actives 0.48% (n = 310,000); Desmoglein-3 (Homo sapiens), P32926; AID 588358, 2011;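 active = binding more than 3 SD below its plate's average and above zero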;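 note: hits lower antibody fragment binding to DSG3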
Target sequence (P32926 whole entry, looked up, the tested form may be a part): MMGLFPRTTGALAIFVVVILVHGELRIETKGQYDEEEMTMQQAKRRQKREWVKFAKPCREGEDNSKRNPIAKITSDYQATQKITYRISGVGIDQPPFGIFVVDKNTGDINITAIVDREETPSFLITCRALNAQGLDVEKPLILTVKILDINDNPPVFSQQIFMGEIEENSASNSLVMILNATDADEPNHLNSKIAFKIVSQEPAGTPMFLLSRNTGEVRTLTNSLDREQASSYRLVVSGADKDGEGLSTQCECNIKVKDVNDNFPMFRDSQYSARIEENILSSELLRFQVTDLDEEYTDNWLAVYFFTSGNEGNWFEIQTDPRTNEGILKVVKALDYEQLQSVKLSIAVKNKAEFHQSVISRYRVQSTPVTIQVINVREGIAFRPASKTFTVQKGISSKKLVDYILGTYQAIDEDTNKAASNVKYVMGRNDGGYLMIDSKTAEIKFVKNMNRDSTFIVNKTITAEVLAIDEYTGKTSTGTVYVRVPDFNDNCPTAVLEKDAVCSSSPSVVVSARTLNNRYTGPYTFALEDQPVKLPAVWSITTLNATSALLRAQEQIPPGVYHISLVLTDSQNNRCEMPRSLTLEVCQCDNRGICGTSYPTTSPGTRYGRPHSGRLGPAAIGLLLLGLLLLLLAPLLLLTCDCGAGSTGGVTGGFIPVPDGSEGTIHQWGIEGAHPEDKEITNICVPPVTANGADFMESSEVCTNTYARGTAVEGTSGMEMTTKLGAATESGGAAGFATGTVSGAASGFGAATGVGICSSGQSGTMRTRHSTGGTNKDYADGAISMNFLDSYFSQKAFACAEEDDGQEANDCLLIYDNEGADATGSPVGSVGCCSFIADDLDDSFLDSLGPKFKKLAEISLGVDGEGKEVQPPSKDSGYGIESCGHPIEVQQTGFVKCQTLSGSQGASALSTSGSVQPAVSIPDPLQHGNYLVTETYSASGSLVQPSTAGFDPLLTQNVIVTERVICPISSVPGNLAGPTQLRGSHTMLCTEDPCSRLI
TRPC6 inhibitor: mouse TRPC6 channel inhibitors, primary screen, cell-based, HEK293, membrane potential dye; Short transient receptor potential channel 6 (Mus musculus), Q61143; ACh-evoked depolarization; stronger effect = lower value; B-score at 10 µM; actives 1.1% (n = 310,000);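 active = B-score under library mean minus 3 SD, initial fluorescence not abnormally high, positive integrated signal ratio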;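 note: B-score derived from integrated fluorescence ratio over the kinetic read; more negative B-score means stronger inhibition of depolarization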
TRPC4 PAM: positive allosteric modulators of TRPC4, primary screen, cell-based, mouse TRPC4beta, HEK293 mu-opioid, Fluo-4 calcium; DAMGO EC20, Fluo-4 Ca2+ flux; stronger effect = higher value; B-score at 10 µM; actives 0.42% (n = 310,000); AID 2227, 2009;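 active = B-score of calcium response area above 5 SD of library B-scores, with initial fluorescence ratio within 5 SD of library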;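 note: B-score of integrated fluorescence ratio over time as area under calcium response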
TRPC4 block: inhibitors of mouse TRPC4 channel, primary screen, Fluo4 calcium, HEK293 TRPC4beta/mu-opioid cells. Short transient receptor potential channel 4 (Mus musculus), Q9QUQ5. DAMGO-evoked Fluo4 calcium flux; stronger effect = lower value. B-score at 10 µM. actives 0.39% (n = 300,000). AID 2247, 2010;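 active = B-score over 3 SD under the library average, no early fluorescence shift, positive overall ratio signal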
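Test system – stable TRPC4beta/mu-opioid receptor HEK293 cells · Probe or stimulus – DAMGO, a submaximal dose followed by a maximal one · Dosing – one concentration per compound · Signal – Fluo4 calcium fluorescence by kinetic imaging, 5 s 1 Hz baseline · Evaluation – per-well B score of integrated baseline-normalized Fluo4 ratio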
Active calls of the source: *; i = inactive; . = no result shown.

SMILES | TRPC4 agonist | TRPC6 act | Pemphigus Ab inh | TRPC6 inhibitor | TRPC4 PAM | TRPC4 block
Cc1cnc(C(=O)N2CCN(S(=O)(=O)c3cc(C(F)(F)F)cc(C(F)(F)F)c3)CC2)cn1 | . | . | -17* | . | . | .
Cc1ccc2ccccc2[n+]1CCCS(=O)(=O)[O-] | i | i | 98 | i | i | i
C=CCNCCCCOc1c(Cl)cc(C)cc1Br | 57* | i | 98 | i | i | i
O=C(CCl)NC(=O)NC12CC3CC(CC(C3)C1)C2 | i | i | 102 | i | i | -6*
COc1ccc(CCNC(=O)c2ccccc2)cc1 | i | i | 65* | i | i | i
Cc1c(C)n(-c2ccccc2)c2ncnc(NCCCN(C)C)c12 | i | i | 100 | i | i | i
CCN(CC)CCOC(=O)c1cccc(OC)c1 | 80* | i | 103 | i | i | i
c1ccc(-c2ncc(CN3CCN(c4ccccn4)CC3)[nH]2)cc1 | i | i | 119 | i | i | -6*
COc1ccc(F)cc1S(=O)(=O)NCC1CCCO1 (configuration not stated) | i | i | 121 | i | i | i
CN1OC[C@@H]2CN(Cc3ccc(Cl)cc3)[C@H](c3cccc(Br)c3)C[C@@H]21 | . | . | 98 | . | . | .
CC[n+]1c(/C=C2/C=C(C)CC(C)C2)sc2ccccc21 (configuration not stated) | i | i | 101 | i | i | i
CCOc1ccc2c(c1)C(N(CCN1CCOCC1)C(=O)Nc1ccccc1)CC(C)(C)O2 (configuration not stated) | i | i | 104 | i | i | i
Cc1ccccc1C(=O)NC1CC2CCC(C1)N2Cc1ccccc1 (configuration not stated) | i | i | 101 | i | i | -5*
O=C(CCCSc1nc2ccccc2[nH]1)Nc1nnc(-c2ccccc2)o1 | i | i | 103 | i | i | -6*
CCNc1cc2n(c(=O)n1)CCc1cc(OC)c(OC)cc1-2 | i | i | 102 | i | i | i
Cc1ccc2c(c1)NC(=O)C(CC(=O)NCCCN1CCCCC1C)O2 (configuration not stated) | i | i | 105 | i | i | i
O=C(COC(=O)CCC(=O)c1ccccc1)Nc1nnc(-c2ccccc2)o1 | i | i | 102 | i | i | i
Cc1ccc2nc(N(CCCN(C)C)C(=O)c3sc4ccccc4c3Cl)sc2c1 | i | i | 145 | i | 10* | i
COc1ccc(S(=O)(=O)N(C)C)cc1NC(=O)Cc1c[nH]c2ccccc12 | i | i | 95 | i | i | .
CCN(CC)S(=O)(=O)c1ccc(N2CCOCC2)c(NC(=O)c2ccccc2)c1 | i | i | 94 | i | i | i
CCN1CCN(C2=C(NS(=O)(=O)c3ccc(NC(C)=O)cc3)C(=O)c3ccccc3C2=O)CC1 | i | i | 97 | i | i | i
c1ccc(CCNc2nc(-c3ccccn3)nc3ccccc23)cc1 | i | i | 120 | i | i | -6*
CCN1CCN(c2ccc(S(=O)(=O)N3CCCCC3)cc2NC(=O)c2cc3ccccc3o2)CC1 | i | i | 102 | i | 18* | i
Cc1ccc(OCCNC(=O)CCNC(=O)c2ccc(Cl)cc2)cc1 | . | . | 116 | . | . | .
CCOC(=O)c1c(NC(=O)c2ccccc2C(=O)O)sc2c1CCCC2 | i | i | 68* | i | i | i
SMILES | TRPC4 agonist | TRPC6 act | Pemphigus Ab inh | TRPC6 inhibitor | TRPC4 PAM | TRPC4 block
COc1ccc2c(c1)c(C(=O)CN1CCN(c3ccccc3)CC1)c(C)n2C | i | i | . | i | i | i
O=c1[nH]c(C2CCCN(S(=O)(=O)c3ccccc3)C2)nc2c1nnn2Cc1ccccc1Br (configuration not stated) | i | i | 99 | i | 10* | i
CCc1ccc(Nc2n[n+](-c3ccccc3)c(/C=C/c3ccccc3)s2)cc1 | i | i | . | i | 15* | i
O=c1oc2ccc3ccccc3c2cc1-c1nnc(-c2ccccc2)o1 | i | i | . | i | i | -6*
CCNC(=O)CP(=O)(c1ccccc1)c1ccccc1 | i | i | 73* | i | i | i
CC(OC(=O)Cc1n[nH]c(=O)c2ccccc12)C(=O)Nc1ccccc1[N+](=O)[O-] (configuration not stated) | i | i | 98 | i | i | i
COCc1ccc(CN2CCCC(CO)(Cc3ccccc3C)C2)o1 (configuration not stated) | i | i | 98 | i | i | i
COc1ccc(N2C(=O)c3ccc(C(=O)Nc4ccc(NC(C)=O)cc4)cc3C2=O)cc1 | i | i | 107 | i | i | i
N#CC(OC(=O)c1ccccc1)c1cccc([N+](=O)[O-])c1 (configuration not stated) | . | . | 119 | . | . | .
Cn1c(-c2ccccc2)cnc1NCc1ccccc1 | i | i | 115 | i | i | -6*
COc1ccc(NC(=S)N(CCN(C)C)C(C)c2ccco2)cc1Cl (configuration not stated) | i | i | 101 | i | i | i
COc1ccc(OCCCC(=O)OCC(=O)c2ccc3c(c2)NC(=O)CO3)cc1 | i | i | 96 | i | i | i
CCCCn1c(N)c(N(CC(C)C)C(=O)c2ccc(S(=O)(=O)N3CCC(C)CC3)cc2)c(=O)[nH]c1=O | i | i | 99 | i | i | i
Cc1cc(N2CCCCC2)nc(NCc2ccccc2)n1 | 47* | i | 100 | i | 12* | i
O=C(NNC(=S)NC(=O)C12CC3CC(CC(C3)C1)C2)c1ccncc1 | 169* | i | 120 | i | i | i
